From ChEMBL document CHEMBL3259662 (ACS Med Chem Lett, 2014)
Converted amounts (≈) assume the structure as drawn. The source made the active and inactive calls. No cut-off for these calls is given here.

Tests used:
[1] = system: Candida albicans; assay: Antifungal activity against Candida albicans by CLSI method; format: functional, organism-based
[2] = Binding affinity to EYPC/EYPG assessed as disruption of SUVs integrity by transmission electron microscopy
Method in brief: (§1)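 Small unilamellar vesicles were made by a literature method, either EYPC/EYPG or EYPC/cholesterol, and incubated with or without peptide. Samples were deposited on carbon-coated copper grids, negatively stained with 2% (w/v) phosphotungstic acid and imaged by TEM to judge vesicle integrity and morphology.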

[3] = system: SK-OV-3; assay: Cytotoxicity against human SKOV3 cells assessed as cell viability after 48 hrs by neutral red uptake assay; format: cell-based; conditions: sk-ov-3, 48 h
Method in brief: (§2)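 Neutral red uptake assay in human cancer lines SK-MEL, KB, BT-549 and SK-OV-3 and in noncancerous mammalian kidney cells VERO and LLC-PK1. The highest tested concentration was 10 μg/mL.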

[4] = system: SK-MEL; assay: Cytotoxicity against human SK-MEL cells assessed as cell viability after 48 hrs by neutral red uptake assay; format: cell-based; method in brief: as §2
[5] = Selectivity index, ratio of cytotoxicity for human SK-MEL cells to IC50 for Cryptococcus neoformans ATCC 90113; format: toxicity, cell-based; conditions: read-out: Selectivity Index
[6] = system: Vero; assay: Cytotoxicity against African green monkey Vero cells assessed as cell viability after 48 hrs by neutral red uptake assay; format: cell-based; conditions: chlorocebus sabaeus; method in brief: as §2
[7] = system: Nakaseomyces glabratus; assay: Antifungal activity against Candida glabrata by CLSI method; format: functional, organism-based
[8] = system: Aspergillus fumigatus; assay: Antifungal activity against Aspergillus fumigatus by CLSI method; format: functional, organism-based
[9] = system: KB; assay: Cytotoxicity against human KB cells assessed as cell viability after 48 hrs by neutral red uptake assay; format: cell-based; method in brief: as §2
[10] = Selectivity index, ratio of cytotoxicity for pig LLC-PK1 cells to IC50 for Cryptococcus neoformans ATCC 90113; format: toxicity, cell-based; conditions: read-out: Selectivity Index
[11] = system: Cryptococcus neoformans; assay: Antifungal activity against Cryptococcus neoformans ATCC 90113 after 70 to 74 hrs by CLSI method; format: functional, organism-based; conditions: for IC50 / MIC: Cryptococcus neoformans, ATCC 90113
Method in brief: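 Growth inhibition of C. neoformans per the CLSI protocol. […] MIC is the lowest test concentration with no detectable growth. MFC is the lowest concentration killing 100% of the organism.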

[12] = system: Escherichia coli; assay: Antibacterial activity against Escherichia coli ATCC 35218 after 16 to 20 hrs by CLSI method; format: functional, organism-based
[13] = system: Lipid bilayer; assay: Binding affinity to small unilamellar vesicles assessed as destruction of membrane by transmission electron microscopy; method in brief: as §1
[14] = Selectivity index, ratio of cytotoxicity for human BT549 cells to IC50 for Cryptococcus neoformans ATCC 90113; format: toxicity, cell-based, BT-549; conditions: read-out: Selectivity Index
[15] = system: BT-549; assay: Cytotoxicity against human BT549 cells assessed as cell viability after 48 hrs by neutral red uptake assay; format: cell-based; conditions: bt-549, 48 h; method in brief: as §2
[16] = Selectivity index, ratio of cytotoxicity for human KB cells to IC50 for Cryptococcus neoformans ATCC 90113; format: toxicity, cell-based; conditions: read-out: Selectivity Index
[17] = system: Cryptococcus neoformans; assay: Ratio of amphotericin B MFC to compound MFC for Cryptococcus neoformans ATCC 90113 after 70 to 74 hrs by CLSI method; format: functional
[18] = Selectivity index, ratio of cytotoxicity for African green monkey Vero cells to IC50 for Cryptococcus neoformans ATCC 90113; format: toxicity, cell-based; conditions: read-out: Selectivity Index
[19] = system: Pichia kudriavzevii; assay: Antifungal activity against Candida krusei by CLSI method; format: functional, organism-based
[20] = Selectivity index, ratio of cytotoxicity for human SKOV3 cells to IC50 for Cryptococcus neoformans ATCC 90113; format: toxicity, cell-based, SK-OV-3; conditions: read-out: Selectivity Index
[21] = system: LLC-PK1; assay: Cytotoxicity against pig LLC-PK1 cells assessed as cell viability after 48 hrs by neutral red uptake assay; format: cell-based, Sus scrofa; conditions: llc-pk1, 48 h; method in brief: as §2
[22] = Binding affinity to EYPC/cholesterol by transmission electron microscopy; method in brief: as §1
[23] = Retention time of the compound by reverse phase HPLC analysis; format: physicochemical
Method in brief: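 Reverse-phase HPLC on a C-18 column (25 cm × 4.6 mm, 5 μM) at 1 mL/min over 40 min. The gradient ran 85−5% with A = 0.1% TFA in H2O and B = 0.1% TFA in CH3CN. Detection was at 220 nm.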

[24] = system: Staphylococcus aureus; assay: Antibacterial activity against methicillin-resistant Staphylococcus aureus ATCC 33591 after 16 to 20 hrs by CLSI method; format: functional, organism-based
[25] = system: Staphylococcus aureus; assay: Antibacterial activity against Staphylococcus aureus ATCC 29213 by CLSI method; format: functional, organism-based

SMILES | Activity [1] | Activity [3] | Activity [4] | selectivity ratio [5] | Activity [6] | Activity [7] | Activity [8] | Activity [9] | selectivity ratio [10] | MFC100 [11] | IC50 [11] | MIC [11] | Activity [12] | selectivity ratio [14] | Activity [15] | selectivity ratio [16] | Ratio [17] | selectivity ratio [18] | Activity [19] | selectivity ratio [20] | also measured
CC(C)(C)c1ccc(-c2nc(C[C@H](NC(=O)[C@@H](N)CCCNC(=N)N)C(=O)N[C@@H](CCCNC(=N)N)C(=O)NCc3ccccc3)c[nH]2)cc1 | inactive | > 10 µg/mL | > 10 µg/mL | > 143 | > 10 µg/mL | inactive | inactive | > 10 µg/mL | > 143 | 0.16 µg/mL (≈ 0.232 µM) | 0.07 µg/mL (≈ 0.102 µM) | 0.16 µg/mL (≈ 0.232 µM) | inactive | > 143 | > 10 µg/mL | > 143 | 8 | > 143 | inactive | > 143 | Activity [2]: Active; Activity [13]: Active; Activity [21]: > 10 µg/mL; Activity [22]: inactive
CC(C)(C)OC(=O)N[C@@H](CCCNC(=N)N)C(=O)N[C@@H](Cc1c[nH]c(-c2ccc(-c3ccccc3)cc2)n1)C(=O)N[C@@H](CCCNC(=N)N)C(=O)NCc1ccccc1 | inactive | > 10 µg/mL | > 10 µg/mL | > 50 | > 10 µg/mL | inactive | inactive | > 10 µg/mL | > 50 | 0.31 µg/mL (≈ 0.383 µM) | 0.2 µg/mL (≈ 0.247 µM) | 0.31 µg/mL (≈ 0.383 µM) | inactive | > 50 | > 10 µg/mL | > 50 | 4 | > 50 | inactive | > 50 | Retention_time [23]: 24.04 min; MBC100 [24]: 20 µg/mL (≈ 24.7 µM); MIC ([24]; Staphylococcus aureus, ATCC 33591): 20 µg/mL (≈ 24.7 µM); IC50 ([24]; Staphylococcus aureus, ATCC 33591, read-out: IC50): 10.8 µg/mL (≈ 13.3 µM); IC50 [25]: 6.88 µg/mL (≈ 8.5 µM); MBC100 [25]: inactive; MIC [25]: 20 µg/mL (≈ 24.7 µM); Activity [21]: > 10 µg/mL
